Active and inactive are the calls of the source. The rule behind the calls is not given here.
How the values were obtained:
[1] = tested on: Mus musculus; experiment: Immunostimulatory activity in C57BL/6 mouse assessed as increase in serum IFN-gamma production at 10 ug/mL, iv after 10 to 60 hrs post-injection by ELISA; assay type: functional, organism-based
Summary of the method: (§1)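 C57BL/6 mice, 8–16 wk old, kept specific pathogen-free. Glycolipid stock (1.0 mg/mL in DMSO) diluted to 10 µg/mL in Dulbecco's PBS just before dosing; 200 µL given iv. Retro-orbital heparinized blood taken at 3, 6, 12, 24, 36, 48 and 60 h for plasma. IFN-γ measured by ELISA; IL-4 and IL-12p70 by cytometric bead array. Mean ± SD of 3 mice; experiment repeated three times.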

[2] = tested on: Mus musculus; experiment: Immunostimulatory activity in C57BL/6 mouse assessed as increase in serum IL4 production at 10 ug/mL, iv after 3 to 24 hrs post-injection by cytometric bead array method; assay type: functional, organism-based; summary of the method: as §1
[3] = tested on: PBMC; experiment: Immunostimulatory activity in human PBMC assessed as increase in IFN-gamma production by ELISA; assay type: functional, cell-based
[4] = tested on: Mus musculus; experiment: Immunostimulatory activity in C57BL/6 mouse assessed as increase in serum IFN-gamma production at 10 ug/mL, iv after 24 hrs post-injection by ELISA; assay type: functional, organism-based; summary of the method: as §1
[5] = tested on: Mus musculus; experiment: Immunostimulatory activity in C57BL/6 mouse assessed as increase in serum IFN-gamma production at 10 ug/mL, iv after 36 hrs post-injection by ELISA; assay type: functional, organism-based; summary of the method: as §1
[6] = tested on: Mus musculus; experiment: Ratio of KRN700 to compound activity for increase in serum IL4 production in C57BL/6 mouse at 10 ug/mL, iv after 3 to 24 hrs post-injection by cytometric bead array method; assay type: functional
[7] = tested on: Mus musculus; experiment: Immunostimulatory activity in C57BL/6 mouse assessed as increase in serum IL-12p70 production at 10 ug/mL, iv after 3 hrs post-injection by cytometric bead array method; assay type: functional, organism-based; summary of the method: as §1
[8] = tested on: Mus musculus; experiment: Immunostimulatory activity in C57BL/6 mouse assessed as increase in serum IL-12p70 production at 10 ug/mL, iv after 6 hrs post-injection by cytometric bead array method; assay type: functional, organism-based; summary of the method: as §1
[9] = tested on: Mus musculus; experiment: Immunostimulatory activity in C57BL/6 mouse assessed as mild increase in serum IFN-gamma production at 10 ug/mL, iv after 10 to 60 hrs post-injection by ELISA; assay type: functional, organism-based; summary of the method: as §1
[10] = tested on: Mus musculus; experiment: Immunostimulatory activity in C57BL/6 mouse assessed as increase in serum IL-12p70 production at 10 ug/mL, iv after 3 to 24 hrs post-injection by cytometric bead array method; assay type: functional, organism-based; summary of the method: as §1

CCCCCCCCCCCCCCCCCCCCCCCCCC(=O)N[C@@H](CO[C@H]1C[C@H](OC)[C@H](O)[C@H](O)[C@H]1O)[C@H](O)[C@H](O)CCCCCCCCCCCCCC
Activity [1]: Active | Activity [2]: Active

CCCCCCCCCCCCCCCCCCCCCCCCCC(=O)N[C@@H](CO[C@H]1C[C@H](O)[C@H](O)[C@H](O)[C@H]1O)[C@H](O)[C@H](O)CCCCCCCCCCCCCC
Activity [1]: Active | Activity [2]: Active | Activity [3]: Active

CCCCCCCCCCCCCCCCCCCCCCCCCC(=O)N[C@@H](CO[C@H]1C[C@H](CO)[C@H](O)[C@H](O)[C@H]1O)[C@H](O)[C@H](O)CCCCCCCCCCCCCC
Activity [4]: Active | Activity [5]: Active | Ratio [6]: 0.5 | Activity [3]: Active | Activity [7]: Active | Activity [8]: Active

CCCCCCCCCCCCCCCCCCCCCCCCCC(=O)N[C@@H](CO[C@H]1C[C@H](C)[C@H](O)[C@H](O)[C@H]1O)[C@H](O)[C@H](O)CCCCCCCCCCCCCC
Activity [9]: Active

C[C@H]1O[C@H](O)[C@H](O)[C@@H](O)[C@H]1O
Activity [1]: Active

CCCCCCCCCCCCCCCCCCCCCCCCCC(=O)N[C@@H](CO[C@H]1C[C@H](COC)[C@H](O)[C@H](O)[C@H]1O)[C@H](O)[C@H](O)CCCCCCCCCCCCCC
Activity [9]: Active

CCCCCCCCCCCCCCCCCCCCCCCCCC(=O)N[C@@H](CO[C@@H]1[C@H](O)[C@@H](O)[C@@H](O)[C@@H](O)[C@@H]1O)[C@H](O)[C@H](O)CCCCCCCCCCCCCC
Activity [1]: inactive | Activity [2]: inactive | Activity [10]: inactive

CCCCCCCCCCCCCCCCCCCCCCCCCC(=O)N[C@@H](CO[C@@H]1[C@H](O)[C@@H](O)[C@H](O)[C@@H](O)[C@@H]1O)[C@H](O)[C@H](O)CCCCCCCCCCCCCC
Activity [1]: inactive | Activity [2]: inactive | Activity [10]: inactive
